Hits are enriched below; roughly 1.3% of the tested compounds scored in any of these assays.
proCasp3 act – activators of human procaspase-3 D3A mutant, primary screen, biochemical, absorbance, PC-3 D3A mutant, single concentration; recombinant procaspase-3 D3A, Ac-DEVD-pNA absorbance 405 nm; Caspase-3 (Homo sapiens), P42574; activation, % at 8.5 µM; 330,000 tested, 0.11% active;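 active = activation above the mean of all tested compounds plus 3 SD, cut at about 21% in these data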;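 also: 0% = DMSO alone and 100% = DMSO wells spiked with extra 5 µM PC-3 D3A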
Target sequence (P42574 whole entry D9A/D28A/D175A): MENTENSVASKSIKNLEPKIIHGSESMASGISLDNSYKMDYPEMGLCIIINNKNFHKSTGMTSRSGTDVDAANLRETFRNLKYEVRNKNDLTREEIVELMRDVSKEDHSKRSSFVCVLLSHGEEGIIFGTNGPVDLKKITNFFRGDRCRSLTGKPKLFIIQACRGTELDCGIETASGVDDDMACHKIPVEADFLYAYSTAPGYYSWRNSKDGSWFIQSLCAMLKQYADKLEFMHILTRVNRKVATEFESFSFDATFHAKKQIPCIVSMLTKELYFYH
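Assay system – Procaspase-3 D3A mutant, all three cleavage aspartates alanine · Controls – DMSO-only low control, 5 µM PC-3 D3A high control · Schedule – 1 h compound preincubation, 2 h substrate hydrolysis at 25 °C · Signal – 405 nm absorbance of p-nitroaniline, reads at 0 and 120 min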
proCasp7 act – procaspase-7 activators, primary screen, counter-screen for procaspase-3 activator project, biochemical, absorbance, HTS, human. recombinant procaspase-7, Ac-DEVD-pNA absorbance 405 nm; D23A/D198A/D206A triple mutant, cannot self-cleave; scale: DMSO 0, 5 µM enzyme 100. activation, % at 8.5 µM. 330,000 tested, 0.093% active. Caspase-7 (Homo sapiens), P55210;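 active = percent activation above the screen-wide mean plus 3 SD, cut at about 25% in these data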
Target sequence (P55210 whole entry D23A/D198A/D206A): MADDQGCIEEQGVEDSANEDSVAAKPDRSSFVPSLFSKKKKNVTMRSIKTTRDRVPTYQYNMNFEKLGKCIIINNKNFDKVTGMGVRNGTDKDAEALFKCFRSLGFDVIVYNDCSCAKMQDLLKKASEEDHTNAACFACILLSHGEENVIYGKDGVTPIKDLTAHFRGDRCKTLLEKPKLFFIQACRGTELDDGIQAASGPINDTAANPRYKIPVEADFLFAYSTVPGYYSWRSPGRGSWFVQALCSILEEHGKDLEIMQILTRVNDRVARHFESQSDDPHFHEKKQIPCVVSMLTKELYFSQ
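buffer or medium = Zinc-free HEPES/NaCl buffer, pH 7.4 | material = Procaspase-7 triple mutant (PC-7 D3A) | input = 2 µM procaspase-7 mutant as dispensed | signal = Epi-absorbance of released pNA at 405 nm, two timepoints | timing = 1 h preincubation, 2 h reaction | replicates = singlicate compound testing | evaluation = % activation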
Lipid droplet – inhibitors of hepatocyte lipid droplet formation, primary screen, imaging, high-throughput imaging, BODIPY stain | AML12 mouse hepatocytes, oleate lipid droplets | inhibition, % at 6.5 µM | 240,000 tested, 0.4% active | AID 1656, 2009;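 active = lipid droplet intensity inhibited by at least 50%, with more than 500 cells counted; inconclusive = wells with under 300 cells, treated as cytotoxic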
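Test system: AML12 hepatocytes (mouse); reagent: oleate loading, 100 µM; dosing: one dose, 6.5 µM compound; incubation: overnight exposure; signal: fluorescence imaging, 20x objective, two fields per well; read-out basis: % inhibition of corrected integrated BODIPY droplet signal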
GASC-1 inh – inhibitors of GASC-1 histone demethylase, primary screen, biochemical, fluorescence, DELFIA europium | 330,000 tested, 0.069% active | GST-JMJD2C(1-420) H3K9me3 demethylation | inhibition, % at 2.35 µM | Lysine-specific demethylase 4C (Homo sapiens), Q9H3R0;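 active = more than half of a compound's replicate wells show inhibition beyond 50%, single wells judged on their own value; inconclusive = some, but no more than half, of replicates pass 50% inhibition; inactive = no replicate passes 50% inhibition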;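 also: signal counts dimethyl H3K9 product captured on neutravidin plate; 0% = median of DMSO wells and 100% = 0.3 times that DMSO median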
GRK2 aptamer HTS – compounds blocking aptamer binding on GRK2 – biochemical, human GRK2, bead flow cytometry, HTS, primary screen; inhibition of aptamer binding, % at 10 µM; FAM-aptamer displacement from GRK2; Beta-adrenergic receptor kinase 1 (Homo sapiens), P25098; AID 488847, 2010; 330,000 tested, 0.59% active;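 active = inhibition of aptamer binding above 40%, roughly 3 SD of noise, on plates passing a quality check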;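 also: median bead fluorescence of bound FAM aptamer so fluorescent compounds give negative values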
VLA-4 inh – inhibition in human VLA-4 binding assay, primary screen, VLA-4 allosteric modulator project, MLPCN library, flow cytometry, VLA-4 expressing cells. inhibition, % (about 7 µM as worked out from the volumes in the protocol). AID 2557, 2010. Integrin alpha-4 (Homo sapiens), P13612. 330,000 tested, 0.2% active. ligand binding flow cytometry; in the data active = inhibition above about 50%
GRK2 CP1 – GRK2 aptamer-displacing inhibitors, retest, confirmation, biochemical, cherry pick 1, bead flow cytometry; shares compounds with GRK2 aptamer HTS; bead-bound GRK2, FAM-aptamer displacement; aptamer displacement, % at 10 µM; 2,000 tested, 4% active; AID 504451, 2011;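 active = aptamer displacement above 40%, near three times the noise of non-fluorescent compounds, on plates passing quality checks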;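 also: negative values mostly reflect intrinsic compound fluorescence rather than true enhancement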
FAM quench CP1 – quenches fluorescent RNA aptamer, GRK2 hit artifact. fluorescence response (% of DMSO), % at 10 µM. AID 504580. 2,000 tested, under 10 active. Carboxyfluorescein RNA aptamer on beads, flow cytometry quenching; stronger effect = lower value. shares compounds with GRK2 aptamer HTS;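 active = compounds that quench the bead-bound fluorescent RNA probe, cutting fluorescence to under half of the solvent control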;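 also: counterscreen run without GRK2 so only probe quenching by compound is measured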
GRK2 confirm 2 – GRK2 aptamer-displacing inhibitors, hit retest, confirmation, biochemical, cherry pick 2, bead flow cytometry | inhibition of aptamer binding, % at 10 µM | shares compounds with GRK2 aptamer HTS | bead-bound GRK2, FAM-aptamer displacement | 360 tested, under 10 active | AID 504782, 2011;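 active = inhibition of aptamer binding above 40%, about triple the noise seen with nonglowing compounds, on plates passing quality control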;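 also: negative values mostly come from compounds that fluoresce themselves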
FAM quench CP2 – aptamer fluorescence quenching in GRK2 counter-screen. shares compounds with GRK2 aptamer HTS. carboxyfluorescein RNA aptamer beads, flow cytometry quenching; stronger effect = lower value. fluorescence response vs DMSO, % at 10 µM. 360 tested, under 10 active;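 active = response vs DMSO under 50%, meaning signal dropped by over half, treated as fluorescence quencher; inconclusive = no clear call, values can overlap the other calls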;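 also: labelled aptamer on streptavidin beads without GRK2 as a quench counter-screen; 100% = bead fluorescence of DMSO wells and lower means quenching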
An asterisk follows results filed as active; ? = inconclusive; . = not tested or not shown.

SMILES | proCasp3 act | proCasp7 act | Lipid droplet | GASC-1 inh | GRK2 aptamer HTS | VLA-4 inh | GRK2 CP1 | FAM quench CP1 | others
Cc1cccc(N2CC(C(=O)Nc3ccccc3N3CCOCC3)CC2=O)c1C (stereo unspecified) | 9.3 | 0.6 | . | -19.1 | 32.0 | 0.0 | 1.2 | 100.4
O=C(CN1CCN(C(=O)CNC(=O)c2ccc3c(c2)OCO3)CC1)Nc1ccc(F)cc1 | 2.5 | -5.3 | . | -4.4 | 2.0 | 13.6 | . | .
COc1cccc(CN2CC(C(=O)NCC3CCOCC3)CCC2=O)c1 (stereo unspecified) | -3.6 | 7.2 | -0.7 | 1.3 | 0.0 | 4.6 | . | .
CCOc1ccccc1NC(=S)N1C2CCC1CC(NC(=O)NC13CC4CC(CC(C4)C1)C3)C2 (stereo unspecified) | 1.8 | 13.4 | . | -3.8 | 3.0 | -7.8 | . | .
CCOC(=O)C(NC(C)=O)C(=O)Nc1ccc(C)cc1C (stereo unspecified) | 0.0 | 10.4 | -16.0 | -2.9 | 50.0* | 5.2 | -0.8 | 102.4
CCCN(CCC)CCCNC(=O)c1ccc(CS(=O)(=O)c2c(Cl)cccc2Cl)o1 | -2.7 | 3.9 | -33.9 | -13.5 | 48.0* | 2.9 | . | . | GRK2 confirm 2=-14.5;FAM quench CP2=99.0
CC(=O)Nc1ccc2c(c1)OCCO2 | 13.1 | 5.9 | . | 3.2 | 2.0 | 31.8 | . | .
CCOc1ccc2nc(N3C(=O)CNC3=S)sc2c1 | -8.5 | -7.8 | 5.0 | 0.2 | . | -5.9 | . | .
CN(Cc1ccccc1)S(=O)(=O)c1ccc(N2CCCC2=O)cc1 | 11.8 | 1.7 | . | 7.3 | 1.0 | -21.6 | . | .
Cc1noc(C)c1COc1cccc(C(=O)Nc2ccccc2)c1 | -4.5 | -9.1 | . | . | 2.0 | -20.0 | . | .
CCOCCn1c(CN2CCCCC2C)nc2c1c(=O)n(C)c(=O)n2C (stereo unspecified) | 8.3 | 9.6 | -0.4 | -5.8 | 1.0 | 10.9 | . | .
O=C(CSc1nc2ccccc2[nH]1)N1CCN(S(=O)(=O)c2ccc(Cl)cc2)CC1 | -2.6 | 9.2 | 0.8 | 5.3 | 45.0* | 0.0 | 1.8 | 96.0
COc1cccc(CC2(CO)CCCN(Cc3cn[nH]c3-c3ccccc3)C2)c1 (stereo unspecified) | 4.5 | 8.3 | -8.0 | 3.3 | 99.0* | 4.5 | -3.4 | 101.7
CC(Oc1cccnc1[N+](=O)[O-])C(=O)N1CCc2ccccc21 (stereo unspecified) | -1.8 | -3.3 | . | 8.1 | 33.0 | -5.8 | 1.6 | 104.4
CN1C2=CC=CC=CC2=[N+](C)C12C=CC(=[N+]([O-])[O-])C=C2[N+](=O)[O-] (stereo unspecified) | 5.5 | 2.1 | -11.3 | -14.6 | 3.0 | -0.9 | . | .
CCOC(=O)C1CCN(C(=S)Nc2ccc(S(N)(=O)=O)cc2)CC1 | -8.6 | -16.4 | -8.7 | -2.1 | 0.0 | 8.9 | . | .
